# Assay results as given in the RNAGym collection of RNA variant scans (doi:10.1126/science.aae0568).
# This sample holds only a part of the variants without activity.
# B1: tRNA (parent)
# chain: GUUCCGUUGGCGUAAUGGUAACGCGUCUCCCUCCUAAGGAGAAGACUGCGGGUUCGAGUCCCGUACGGAACG
# Variants of: B1
# Assay: yeast fitness relative to wild type (ratio to wild type); higher = fitter; tRNA-Arg(CCU), competitive growth, 37 C, YPD
# How it was run: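 Changes in genotype frequencies gave Darwinian fitness relative to wild type. Frequencies were read by 100-nucleotide paired-end sequencing of gene amplicons before and after pooled Saccharomyces cerevisiae strains, carrying tRNA-Arg(CCU) gene variants at the native locus, were competed in YPD at 37°C for 24 hours in six replicates. A genotype was kept only with ≥ 100 starting reads, and estimates < 0.5 were set to 0.5.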
row,Variant,yeast fitness
1,C4G U35C,0.942
2,C4U A21U A36G A43C C55U A65G,≤ 0.5
3,C4G U32G C62U G67U,≤ 0.5
4,C4U C5G C29U A65G,≤ 0.5
5,C4U A21U U28C G52C A57C,≤ 0.5
6,C4G U26A A43U C46G,0.593
7,C4U A14U C24G C30U C60G C62U,0.663
8,C4G U53G C66A,≤ 0.5
9,C4U A14C C22A U54C C55G,≤ 0.5
10,C4U C5A C60G,≤ 0.5
11,C4U A37U G52C A65C,≤ 0.5
12,C4G U16C U32A C46U G63C,≤ 0.5
13,C4U C11G C30G U47C,≤ 0.5
14,C4G U16C U19C U32A C46U G63C,≤ 0.5
15,C4U A36C U54C,≤ 0.5
16,C4U C11A G12A G48A G67A,≤ 0.5
17,C4G U28G C30A A43C C61G A65G,≤ 0.5
18,C4G U35A A36U,≤ 0.5
19,C4U C5A U13A C31U C34U,0.544
20,C4U C5G C27A,≤ 0.5
21,C4U A20C A65C,0.719
22,C4G U28G C30A A43C C61G,0.571
23,C4U A21C C22A C60U,≤ 0.5
24,C4U C11G G41A,≤ 0.5

row,Variant,yeast fitness
1,C4G U35A C61A,≤ 0.5
2,C4U C5G U28C A65G,0.562
3,C4U A14U C33G A69U,≤ 0.5
4,C4G U59A U64G A65C,≤ 0.5
5,C4G U19A C27A G58C C61A A69U,≤ 0.5
6,C4G U32C G63C,0.605
7,C4G U13C A15G G48A C61A,0.672
8,C4U C5A C46U,0.655
9,C4G U35G A43C U47C,≤ 0.5
10,C4G U13A U54C,0.548
11,C4G U26A C30U,≤ 0.5
12,C4U A57C G58A,0.58
13,C4G U19A C46U A70U,≤ 0.5
14,C4U A43C C62U,0.965
15,C4U A15G C27U G41A,≤ 0.5
16,C4U A42C G51C A65G,0.508
17,C4U A14G C34G G50C G56C,0.637
18,C4U A15G A65U,0.69
19,C4U C11G C29U U35C,≤ 0.5
20,C4U A42G A69C,0.636
21,C4U A15C C46A A57G C61A A70C,≤ 0.5
22,C4U C11A C46U,0.661
23,C4U A14G C30A,0.812
24,C4U A65G C66U,0.787

row,Variant,yeast fitness
1,C4U C5G C11A C66A,≤ 0.5
2,C4G U28A A40C G50A,≤ 0.5
3,C4U A14U A42G C46U,≤ 0.5
4,C4G U16C C31U A36G,≤ 0.5
5,C4U A20C C55G,≤ 0.5
6,C4G U32A C34G G41C C49G,≤ 0.5
7,C4U A21G G52A,≤ 0.5
8,C4U A36C C46U,≤ 0.5
9,C4U A20C C34G A36G,0.606
10,C4U A45G G51A G67A,≤ 0.5
11,C4U A21G G52A G63A,≤ 0.5
12,C4U A15U A45C,0.611
13,C4U A21G U32A A40C C46A C62U G67A,≤ 0.5
14,C4G U16G C30U C34A U53G,≤ 0.5
15,C4U C11G C29U G48A G52A,≤ 0.5
16,C4U C11A U28G C31U G51C,≤ 0.5
17,C4G U26A C27U A42C G51A A65U,≤ 0.5
18,C4U A14G A36G C60G C61A,≤ 0.5
19,C4U C11G C30G,≤ 0.5
20,C4U A15C C55U G63C,≤ 0.5
21,C4U C11G C34U U53C,≤ 0.5
22,C4G U19C G51A A65G,≤ 0.5
23,C4U A14C G68C,≤ 0.5
24,C4U A14C C49G C55G,≤ 0.5

row,Variant,yeast fitness
1,C4U A20C G51C A57G,≤ 0.5
2,C4U A15U U53A C62A,≤ 0.5
3,C4U A65U,1.04
4,C4G U8C U47A,≤ 0.5
5,C4G U28A C31G,≤ 0.5
6,C4U A20C C24G G56A C62A,≤ 0.5
7,C4U A21C G41U,0.625
8,C4U A57C C62U,0.601
9,C4G U32A G38C,≤ 0.5
10,C4U A15C C62G,≤ 0.5
11,C4G U19C,0.99
12,C4U A36G G44C,0.765
13,C4U A20G A40U A70G,≤ 0.5
14,C4U A20C C34U C55U,0.532
15,C4G U16C C27G A40G G48A A57C C62U,0.537
16,C4G U32A C34G G41C,≤ 0.5
17,C4U A20C C27U A40C,0.605
18,C4U A20C U47A A65U,≤ 0.5
19,C4G U28C,0.77
20,C4U C5U A37U C46U C61U C66U,≤ 0.5
21,C4G U16G A20C A21G C30U,≤ 0.5
22,C4U A15C G63C,0.556
23,C4U A40C A70G,≤ 0.5
24,C4U A15G C60G,0.537

row,Variant,yeast fitness
1,C4U C5G U16C C24G A42U A43G,≤ 0.5
2,C4G U19A A37U A42G,0.55
3,C4U A21U C66A,≤ 0.5
4,C4U A15C,0.763
5,C4U C5G A20G C29U G48C G63C,≤ 0.5
6,C4U C11U A57G,0.684
7,C4G U16C C31U,0.554
8,C4U C5G C29G C31G A37C A57G C66A,≤ 0.5
9,C4U C11G G18C U47A A69U,0.699
10,C4U A15C G67C,0.54
11,C4U A36C G48A,0.71
12,C4U C5G G48C,0.655
13,C4U A37U A70C,0.676
14,C4G U35G A70C,0.552
15,C4U A15G C22U,0.559
16,C4U A14C U59A C60U,≤ 0.5
17,C4U C5G U16C C24G A42C G56A,≤ 0.5
18,C4U C5G U7C C24G A43C,≤ 0.5
19,C4G U28C G56U U59A,0.606
20,C4U A36G,1.02
21,C4U A36U,0.82
22,C4U A42C A45G C49U C66A,≤ 0.5
23,C4U C5U G18A G25A C33U G48A G52A A65C G68A,≤ 0.5
24,C4U C5A A36U G39C A65C,≤ 0.5

row,Variant,yeast fitness
1,C4U C5G U28C,0.783
2,C4G U13C A40U A42C C66U,≤ 0.5
3,C4U C5U G48A G51C,≤ 0.5
4,C4U A20G U28C C31U G50C C55G U59C C60U G67U,≤ 0.5
5,C4U A20G C24U,0.624
6,C4U A15U U64C A65G,≤ 0.5
7,C4G U16G,0.831
8,C4U A45U,0.968
9,C4U A14U C33U C49G C55A,≤ 0.5
10,C4U A36G G44C A69U,0.635
11,C4U A42G A57U,0.551
12,C4U C11U A45C,0.7
13,C4U C11U A45G,0.687
14,C4G U28C A69U,0.568
15,C4U A20C C29U,0.715
16,C4G U16C C27G A40G G48A C55A A57C,≤ 0.5
17,C4U C5G U16C C24G A42C,0.504
18,C4U A57U U59C,0.54
19,C4U A69C,1.02
20,C4U A69U,1.02
21,C4G U19A G44C,0.535
22,C4U A45C C55U G68C,≤ 0.5
23,C4U C11A G39A G51A,≤ 0.5
24,C4U A15G G23C A37U U47C A65U,≤ 0.5

row,Variant,yeast fitness
1,C4U C5U C27G C31G,≤ 0.5
2,C4G U32G,0.628
3,C4G U16C C31U G51A,0.533
4,C4U C5G U16C C24G A42C G58A,0.571
5,C4U A43U C55G G67A,0.804
6,C4G U64C,0.872
7,C4G U64G,0.671
8,C4G U64A,0.707
9,C4G U16G U19C A21C C49U G50A,0.621
10,C4U C5U G9A G10A A15C C46A,0.619
11,C4G U16C C29G A36U C60G,≤ 0.5
12,C4G U16C A45G,0.597
13,C4U A20C C22U U47A C62U,0.753
14,C4U A14U C30A U54G A65C,0.634
15,C4U A21G C46A G67A,0.63
16,C4U A20G A45U C61U C62G A69C,0.602
17,C4G U19C C62U,0.799
18,C4G U16G C30U C34A U53G U59C A70C,≤ 0.5
19,C4G U26G G39C G48A,0.611
20,C4U C11G A45U C61G,0.518
21,C4U A36C A45C,≤ 0.5
22,C4U A42G A65U,0.611
23,C4U A15C C27A C31U A43G C60A,0.526
